{"data": "Measured values from different studies", "target": "Atypical kinase COQ8A, mitochondrial (COQ8A, Homo sapiens, UniProt Q8NI60)", "note": "Lines come from different studies, so protocols differ."}
{"Compound": "CC(=O)C1=C(C)N(c2cccc(C(F)(F)F)c2)C(=O)N[C@@H]1c1ccc(C#N)nc1", "effect on": "cell-free assay", "method": "competition with immobilised ligand", "tested at": "1 µM", "remaining binding [%]": 100}
{"Compound": "COc1cnc(Nc2cccc(S(N)(=O)=O)c2)nc1N1CCN(c2ccccc2)CC1", "effect on": "binding", "method": "competition with immobilised ligand", "tested at": "1 µM", "remaining binding [%]": 100}
{"Compound": "F[C@@H]1CCN(c2nccc(-c3cnn4ncccc34)n2)C1", "effect on": "binding", "tested at": "1 µM", "remaining binding [%]": 100}
{"Compound": "FC(F)(F)c1ccc2c(c1)nc(-c1cccnc1)n2C1CC1", "effect on": "cell-free assay", "method": "competition with immobilised ligand", "tested at": "1 µM", "remaining binding [%]": 100}
{"Compound": "C[C@@H]1CCN(c2nccc(-c3cnn4ncccc34)n2)C1", "effect on": "binding", "tested at": "1 µM", "remaining binding [%]": 100}
{"Compound": "C[C@@H]1CN(c2cc(-c3nn(C)c4ccc(OC5(C)CC5)cc34)ncn2)C[C@H](C)O1", "effect on": "cell-free assay", "method": "competition with immobilised ligand", "tested at": "1 µM", "remaining binding [%]": 100}
{"Compound": "Cc1cnc(Nc2ccc(C(=O)N3CCC(N4CCCC4)CC3)cc2)nc1-c1cc2ccccc2s1", "effect on": "binding", "method": "competition with immobilised ligand", "tested at": "1 µM", "remaining binding [%]": 85}
{"Compound": "CN(CCCC(F)(F)F)c1nccc(-c2cnn3ncccc23)n1", "effect on": "binding", "tested at": "1 µM", "remaining binding [%]": 99}
{"Compound": "C=CC(=O)N1CCC(C(=O)NCC(=O)N2CCN(c3nc(-c4cnc(N)nc4C(F)F)nc(N4CCOCC4)n3)CC2)CC1", "effect on": "binding", "method": "competition with immobilised ligand", "tested at": "1 µM", "remaining binding [%]": 78}
{"Compound": "O=C(NCCCN1CCOCC1)c1ccc(Nc2ncc(Cl)c(-c3ccc(Cl)s3)n2)cc1", "effect on": "binding", "method": "competition with immobilised ligand", "tested at": "1 µM", "remaining binding [%]": 100}
{"Compound": "CN(C)c1nccc(-c2cnn3ncccc23)n1", "effect on": "binding", "tested at": "1 µM", "remaining binding [%]": 88}
{"Compound": "C[C@@H]1CN(c2ccc3ncc(-c4ccc5[nH]nc(C6CC6)c5c4)n3n2)C[C@H](C)O1", "effect on": "binding", "method": "competition with immobilised ligand", "tested at": "50 nM", "remaining binding [%]": 94}
{"Compound": "CC(C)(C)c1ccc(-c2nc(CBr)nn2-c2cccc(O)c2)cc1", "effect on": "cell-free assay", "method": "competition with immobilised ligand", "tested at": "10 µM", "remaining binding [%]": 86}
{"Compound": "O=C(c1ccc(Nc2nccc(-c3cc4ccccc4s3)n2)cc1)N1CCC(N2CCCC2)CC1", "effect on": "binding", "method": "competition with immobilised ligand", "tested at": "1 µM", "remaining binding [%]": 88}
{"Compound": "CCN1CCN(Cc2ccc(C(=O)Nc3ccc(C)c(Oc4ccc5c(c4)CC(=O)N5)c3)cc2C(F)(F)F)CC1", "effect on": "binding", "method": "competition with immobilised ligand", "tested at": "1 µM", "remaining binding [%]": 92}
{"Compound": "Cn1nc(C(F)(F)F)cc1-c1cnc(N2CCc3cc(S(=O)(=O)Nc4c(F)cc(Cl)cc4F)cc(N4CCCC4=O)c32)nc1", "effect on": "cell-free assay", "method": "competition with immobilised ligand", "tested at": "1 µM", "remaining binding [%]": 100}
{"Compound": "N#Cc1ccccc1CSc1nnc2c(n1)[nH]c1ccccc12", "effect on": "binding", "method": "competition with immobilised ligand", "tested at": "10 µM", "remaining binding [%]": 95}
{"Compound": "CS(=O)(=O)c1cc(C2(NC(=O)c3cncc4c3cnn4-c3ccc(F)cc3)CC2)ccn1", "effect on": "cell-free assay", "method": "competition with immobilised ligand", "tested at": "1 µM", "remaining binding [%]": 100}
{"Compound": "c1cnn2ncc(-c3ccnc(N4CCC45COC5)n3)c2c1", "effect on": "binding", "tested at": "1 µM", "remaining binding [%]": 100}
{"Compound": "Cc1cc(NC(=O)c2cccc(S(F)(F)(F)(F)F)c2)cc(-n2ccn3nc(-c4cccnc4)cc23)c1", "effect on": "cell-free assay", "method": "competition with immobilised ligand", "tested at": "1 µM", "remaining binding [%]": 82.8}
{"Compound": "N[C@@H]1CCN(c2nccc(-c3cnn4ncccc34)n2)C1", "effect on": "binding", "tested at": "1 µM", "remaining binding [%]": 100}
{"Compound": "CNCc1ccccc1-c1csc([C@H](C)Nc2nc(C)nc3cc(OC)c(OC)cc23)c1", "effect on": "cell-free assay", "method": "competition with immobilised ligand", "tested at": "1 µM", "remaining binding [%]": 91}
{"Compound": "O=C(Nc1c[nH]nc1C(=O)NC1CCNCC1)c1cc(F)cc(F)c1", "effect on": "binding", "method": "competition with immobilised ligand", "tested at": "1 µM", "remaining binding [%]": 100}
